Like-named read-outs stand apart in the source and are kept apart here. Marks after values point to notes of the source that are not given here.
Assays:
[1] = system: α7* nAChR binding sites; assay type: in vivo, DBA/2J mice; details: for [125I]α-bungarotoxin binding: 3-IC 0.2 mg/kg/h iv 7 days; for [125I]α-bungarotoxin binding % change: 3-IC 0.2 mg/kg/h iv 7 days vs saline
[2] = system: cytisine-resistant [125I]epibatidine binding sites (mixed population of nAChR); details: membranes, any brain region analyzed; 0.2 mg/kg/h iv 7 days
[3] = system: β2 null mutant mice; assay: 3-IC-induced hypothermia in β2 null mutant and wild-type mice; assay type: in vivo, mouse; details: 0.2 mg/kg ip
Procedure, shortened: (§1)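 Null mutants were backcrossed onto C57BL/6J for at least 10 generations, genotyped from tail DNA, and compared with wild-type mice (β2-/- n = 5; β4-/- n = 5). Test compound was given at 0.2 mg/kg IP in 10 µl/g body weight. Rectal temperature was taken every 5 minutes with a peanut-oil-lubricated probe inserted 1.5 cm. Data are mean ± SEM, analysed by repeated-measures ANOVA (time × genotype).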

[4] = system: [125I]epibatidine binding sites (β2*- and β4*-nAChR); parameters: species or system C57BL/6J mice; details: inferior colliculus, wild-type
[5] = system: [3H]noradrenaline release; details: read-out: EC50 [3H]noradrenaline release; rat hippocampal slices; ref Abin-Carriquiry et al., 2006; cited from earlier work
[6] = target: human α7; details: read-out: Ki human α7; expressed in Xenopus oocytes; ref Slater et al., 2003; cited from earlier work
[7] = target: β2*-nAChR (Mus musculus, UniProt O70174+Q9ERK7); assay: biochemical; assay type: binding, C57BL/6J mice; details: read-out: [125I]epibatidine (β4 -/-) Ki; inferior colliculi, β4-/- mice; 200 pM ligand
β2*-nAChR, sequence (O70174 31-629): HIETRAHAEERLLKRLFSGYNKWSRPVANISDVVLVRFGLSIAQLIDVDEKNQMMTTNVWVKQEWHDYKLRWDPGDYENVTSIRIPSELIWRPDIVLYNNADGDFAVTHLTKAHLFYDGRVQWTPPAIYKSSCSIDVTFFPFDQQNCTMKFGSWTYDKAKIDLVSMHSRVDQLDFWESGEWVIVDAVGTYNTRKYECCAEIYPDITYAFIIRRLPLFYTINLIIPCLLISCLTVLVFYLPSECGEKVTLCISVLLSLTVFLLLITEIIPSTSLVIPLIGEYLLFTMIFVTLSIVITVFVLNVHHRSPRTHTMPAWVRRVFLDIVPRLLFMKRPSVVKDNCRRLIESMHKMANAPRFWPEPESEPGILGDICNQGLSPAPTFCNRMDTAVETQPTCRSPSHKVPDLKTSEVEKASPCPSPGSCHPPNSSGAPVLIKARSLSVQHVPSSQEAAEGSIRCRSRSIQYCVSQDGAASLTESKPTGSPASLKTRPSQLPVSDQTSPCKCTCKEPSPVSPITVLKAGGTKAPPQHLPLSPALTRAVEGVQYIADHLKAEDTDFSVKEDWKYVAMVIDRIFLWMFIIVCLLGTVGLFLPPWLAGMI
β2*-nAChR, sequence (Q9ERK7 26-501): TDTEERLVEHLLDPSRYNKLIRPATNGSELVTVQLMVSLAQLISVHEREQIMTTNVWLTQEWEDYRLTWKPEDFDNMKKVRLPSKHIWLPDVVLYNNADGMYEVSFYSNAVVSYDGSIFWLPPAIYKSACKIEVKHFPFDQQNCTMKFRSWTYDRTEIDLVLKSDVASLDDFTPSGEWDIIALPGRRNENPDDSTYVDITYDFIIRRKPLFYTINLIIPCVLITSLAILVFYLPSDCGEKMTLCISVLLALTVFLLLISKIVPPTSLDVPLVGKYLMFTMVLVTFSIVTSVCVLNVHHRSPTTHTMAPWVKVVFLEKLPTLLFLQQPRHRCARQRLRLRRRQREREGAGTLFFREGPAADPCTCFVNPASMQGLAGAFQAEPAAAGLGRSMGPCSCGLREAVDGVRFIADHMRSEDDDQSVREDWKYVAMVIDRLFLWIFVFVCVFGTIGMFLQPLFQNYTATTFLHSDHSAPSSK

[8] = system: DBA/2J mice; assay: 3-IC-induced hypothermia; assay type: in vivo, mouse
[9] = target: α7* receptors; details: read-out: Ki α7* receptors in rat brain; ref Abin-Carriquiry et al., 2006; cited from earlier work
[10] = system: A85380-resistant [125I]epibatidine binding sites (mainly α3β4* nAChR); details: membranes; 0.2 mg/kg/h iv 7 days
[11] = target: α4β2* receptors; details: read-out: Ki α4β2* receptors in rat brain; ref Abin-Carriquiry et al., 2006; cited from earlier work
[12] = system: β4 null mutant mice; assay: 3-IC-induced hypothermia in β4 null mutant and wild-type mice; assay type: in vivo, mouse; details: 0.2 mg/kg ip
Procedure, shortened: as §1

[13] = target: human α4β2; details: read-out: Ki human α4β2; expressed in Xenopus oocytes; ref Slater et al., 2003; cited from earlier work
[14] = target: α7-nAChR (Mus musculus, UniProt P49582); assay: biochemical; assay type: binding, C57BL/6J mice; details: read-out: [125I]α-bungarotoxin (WT) Ki; […]; 0.5 nM ligand; one-site model
α7-nAChR, sequence (P49582 23-502): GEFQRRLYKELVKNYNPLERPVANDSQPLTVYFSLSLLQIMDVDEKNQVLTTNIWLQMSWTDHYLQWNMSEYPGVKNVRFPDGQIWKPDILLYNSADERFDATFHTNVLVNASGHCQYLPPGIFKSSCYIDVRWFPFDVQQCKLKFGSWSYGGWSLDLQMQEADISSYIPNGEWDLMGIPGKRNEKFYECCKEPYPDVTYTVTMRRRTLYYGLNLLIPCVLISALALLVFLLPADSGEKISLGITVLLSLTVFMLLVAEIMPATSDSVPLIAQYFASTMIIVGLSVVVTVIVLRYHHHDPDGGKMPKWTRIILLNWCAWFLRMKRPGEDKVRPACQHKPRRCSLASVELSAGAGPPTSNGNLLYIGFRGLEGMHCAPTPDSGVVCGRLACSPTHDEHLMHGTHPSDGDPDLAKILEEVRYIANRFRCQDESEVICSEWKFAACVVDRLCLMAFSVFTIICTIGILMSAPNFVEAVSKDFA

[15] = inferior colliculus (externall)
[16] = superior colliculus (optic nerve)
[17] = superior colliculus (sup. gray)
[18] = supramammillary hypothalamic nucleus
[19] = ventrolateral geniculate nucleus

O=c1c(I)ccc2n1C[C@@H]1CNC[C@H]2C1 [3-IC, 3-iodocytisine]
[125I]α-bungarotoxin binding ([1]; caudate putamen): 19.6 ± 2.3 fmol/mg
[125I]α-bungarotoxin binding % change ([1]; caudate putamen): 65.8%
[125I]α-bungarotoxin binding % change ([1]; caudate putamen, listed as 3-iodocytisine): 65.8 * %
[125I]α-bungarotoxin binding ([1]; cingulate cortex): 6.3 ± 1.4 fmol/mg
[125I]α-bungarotoxin binding % change ([1]; cingulate cortex): 11.7%
[125I]α-bungarotoxin binding ([1]; dentate gyrus (granular layer)): 11.7 ± 1.2 fmol/mg
[125I]α-bungarotoxin binding % change ([1]; dentate gyrus (granular layer)): 63.5%
[125I]α-bungarotoxin binding ([1]; hippocampus (CA1-3)): 10.2 ± 0.8 fmol/mg
[125I]α-bungarotoxin binding % change ([1]; hippocampus (CA1-3)): 77.5%
[125I]α-bungarotoxin binding % change ([1]; hippocampus (CA1-3), listed as 3-iodocytisine): 77.5 ** %
[125I]α-bungarotoxin binding ([1]; inferior colliculus (central)): 37.6 ± 4.2 fmol/mg
[125I]α-bungarotoxin binding % change ([1]; inferior colliculus (central)): 21.7%
[125I]α-bungarotoxin binding ([1]; inferior colliculus (dorsal)): 21.7 ± 3.7 fmol/mg
[125I]α-bungarotoxin binding % change ([1]; inferior colliculus (dorsal)): 14.4%
[125I]α-bungarotoxin binding [1, 15]: 23.5 ± 4.1 fmol/mg
[125I]α-bungarotoxin binding % change [1, 15]: 33.1%
[125I]α-bungarotoxin binding ([1]; interpeduncular nucleus): 23.5 ± 1.4 fmol/mg
[125I]α-bungarotoxin binding % change ([1]; interpeduncular nucleus): 26.2 * %
[125I]α-bungarotoxin binding ([1]; medial habenula): 11.6 ± 1.0 fmol/mg
[125I]α-bungarotoxin binding % change ([1]; medial habenula): 26.4%
[125I]α-bungarotoxin binding ([1]; nucleus accumbens): 6.8 ± 0.7 fmol/mg
[125I]α-bungarotoxin binding % change ([1]; nucleus accumbens): 81.2%
[125I]α-bungarotoxin binding % change ([1]; nucleus accumbens, listed as 3-iodocytisine): 81.2 ** %
[125I]α-bungarotoxin binding ([1]; parietal cortex (layers 1-3)): 5.9 ± 0.3 fmol/mg
[125I]α-bungarotoxin binding % change ([1]; parietal cortex (layers 1-3)): 79.3 ** %
[125I]α-bungarotoxin binding ([1]; parietal cortex (layers 4-6)): 7.8 ± 0.4 fmol/mg
[125I]α-bungarotoxin binding % change ([1]; parietal cortex (layers 4-6)): 74.4 ** %
[125I]α-bungarotoxin binding ([1]; retrosplenial Cortex): 4.8 ± 0.4 fmol/mg
[125I]α-bungarotoxin binding % change ([1]; retrosplenial Cortex): 21.2%
[125I]α-bungarotoxin binding ([1]; subiculum): 7.1 ± 0.7 fmol/mg
[125I]α-bungarotoxin binding % change ([1]; subiculum): 22.0%
[125I]α-bungarotoxin binding ([1]; substantia nigra): 7.9 ± 0.9 fmol/mg
[125I]α-bungarotoxin binding % change ([1]; substantia nigra): 29.5%
[125I]α-bungarotoxin binding [1, 16]: 11.5 ± 0.5 fmol/mg
[125I]α-bungarotoxin binding % change [1, 16]: 44.2 ** %
[125I]α-bungarotoxin binding [1, 17]: 23.1 ± 0.8 fmol/mg
[125I]α-bungarotoxin binding % change [1, 17]: 34.7 ** %
[125I]α-bungarotoxin binding [1, 18]: 12.1 ± 1.2 fmol/mg
[125I]α-bungarotoxin binding % change [1, 18]: 24.4%
[125I]α-bungarotoxin binding ([1]; ventral tegmental area): 5.2 ± 0.4 fmol/mg
[125I]α-bungarotoxin binding % change ([1]; ventral tegmental area): 40.5%
[125I]α-bungarotoxin binding % change ([1]; ventral tegmental area, listed as 3-iodocytisine): 40.5 * %
[125I]α-bungarotoxin binding [1, 19]: 18.1 ± 1.2 fmol/mg
[125I]α-bungarotoxin binding % change [1, 19]: 30.2 * %
[125I]α-bungarotoxin binding ([1]; zona incerta): 11.1 ± 1.0 fmol/mg
[125I]α-bungarotoxin binding % change ([1]; zona incerta): 52.1%
[125I]α-bungarotoxin binding % change ([1]; zona incerta, listed as 3-iodocytisine): 52.1 * %
density of cytisine-resistant [125I]epibatidine binding sites vs saline [2]: No significant differences
maximal 3-IC induced hypothermia (decrease of temperature) ([3]; β2+/+ mice): 9.8 ± 0.76 °C
maximal 3-IC induced hypothermia (decrease of temperature) ([3]; β2-/- mice): 8.4 ± 1 °C
difference in affinity for the two [125I]epibatidine binding sites [4]: 1.6 fold
EC50 [5]: 220 nM
Ki [6]: 7 nM
Ki [7]: 0.128 ± 0.003 nM
decrease of basal temperature ([8]; 0.2 mg/kg ip acute, DBA/2J): 7.7 ± 0.5 °C
tremors or diarrhea ([8]; 0.2 mg/kg ip, DBA/2J and C57BL/6J): without inducing tremors or diarrhea
maximal temperature decrease ([8]; 1 mg/kg ip, DBA/2J): 11.9 ± 0.4 °C
time of maximal hypothermia after 3-IC injection, saline pretreated ([8]; 3-IC 0.2 mg/kg, DBA/2J): 40 min
seizures ([8]; any dose tested (0.05-1 mg/kg ip), DBA/2J and C57BL/6J): no seizures were noted
maximal 3-IC-induced hypothermia after saline pretreatment ([8]; hexamethonium experiment, 3-IC 0.2 mg/kg, DBA/2J): 8.10 ± 0.63 °
doses at which tremors were seen ([8]; ip acute, DBA/2J and C57BL/6J): above 0.5 mg/kg
ED50 for hypothermia ([8]; ip, DBA/2J, maximal drop in temperature): 0.15 ± 0.04 mg/kg
3-IC-induced hypothermia after saline pretreatment ([8]; mecamylamine experiment, 3-IC 0.2 mg/kg ip, DBA/2J): 8.50 ± 0.42 °C
Ki [9]: 115 nM
A85380 resistant component of [125I]epibatidine binding [10]: unmodified
Ki [11]: 0.17 nM
maximal hypothermia ([12]; β4+/+ mice): 7.9 ± 0.3 °C
maximal hypothermia ([12]; β4-/- mice): 2.9 ± 0.4 °C
Ki [13]: 0.7 nM
Ki [14]: 2.2 ± 1.2 nM

From paper PMC2735267 (Neuropharmacology, 2009)
